Data set [1] can be described thus: Toxicity in Balb/c mouse assessed as survival rate at 500 mg/kg, ip qd administered for 6 days followed by 1 week recovery (reference value: 100%). The settings on record: in vivo. It counts as organism-based.
Data set [2] has as its target T1, Protein deacetylase HDAC6 (Mus musculus) (UniProt Q9Z2V5).
T1 sequence (whole entry): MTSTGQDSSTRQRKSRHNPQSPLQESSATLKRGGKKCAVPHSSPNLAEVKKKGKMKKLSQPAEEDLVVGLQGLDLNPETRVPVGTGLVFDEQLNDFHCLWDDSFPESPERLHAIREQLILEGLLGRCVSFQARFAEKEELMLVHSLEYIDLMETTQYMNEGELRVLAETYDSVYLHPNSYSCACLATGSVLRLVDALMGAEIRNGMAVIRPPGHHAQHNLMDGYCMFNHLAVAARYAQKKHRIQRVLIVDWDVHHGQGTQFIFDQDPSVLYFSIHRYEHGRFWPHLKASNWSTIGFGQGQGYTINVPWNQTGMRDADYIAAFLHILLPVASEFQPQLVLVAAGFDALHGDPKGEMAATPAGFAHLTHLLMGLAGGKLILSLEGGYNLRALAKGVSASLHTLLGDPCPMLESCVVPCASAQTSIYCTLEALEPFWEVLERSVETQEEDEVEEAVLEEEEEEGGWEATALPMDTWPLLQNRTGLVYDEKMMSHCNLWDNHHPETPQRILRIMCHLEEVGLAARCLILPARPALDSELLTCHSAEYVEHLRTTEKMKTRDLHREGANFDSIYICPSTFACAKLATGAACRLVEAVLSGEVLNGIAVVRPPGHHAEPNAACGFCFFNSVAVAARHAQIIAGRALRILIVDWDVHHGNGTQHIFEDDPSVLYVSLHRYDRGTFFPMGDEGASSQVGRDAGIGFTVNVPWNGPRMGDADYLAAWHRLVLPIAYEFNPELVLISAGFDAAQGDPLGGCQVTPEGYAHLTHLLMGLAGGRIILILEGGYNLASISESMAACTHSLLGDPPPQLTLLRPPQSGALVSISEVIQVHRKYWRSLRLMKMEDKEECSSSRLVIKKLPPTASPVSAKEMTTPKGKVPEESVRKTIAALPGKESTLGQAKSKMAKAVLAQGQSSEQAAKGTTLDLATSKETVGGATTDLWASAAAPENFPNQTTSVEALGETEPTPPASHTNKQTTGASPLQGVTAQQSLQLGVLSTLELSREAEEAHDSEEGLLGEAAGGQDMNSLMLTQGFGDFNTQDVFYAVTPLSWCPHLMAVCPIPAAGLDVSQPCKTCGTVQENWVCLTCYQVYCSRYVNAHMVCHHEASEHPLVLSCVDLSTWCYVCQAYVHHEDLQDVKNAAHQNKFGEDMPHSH
The experiment in a line: Inhibition of HDAC6 in mouse Neuro-2a cells transfected with pCAX FLAG APP and pRK5-EGFP-Tau P301L plasmids assessed as inhibition of Tau P301L mutant phosphorylation at Ser404 residue at 1 uM after 24 hrs by Western blot analysis. It counts as cell-based. In outline:
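SH-SY5Y or Neuro-2a cells cotransfected 24 h with pCAX APP695 and pRK5-EGFP-Tau P301L, then treated 24 h at 1 µM. 20 µg lysate protein immunoblotted for APP and phospho-tau Ser396/Ser404. Mean ± STD of three independent experiments; Student's t-test.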
For orientation: A western blot detects proteins with antibodies after separation by electrophoresis.

For data set [3], the target named is T2, Protein deacetylase HDAC6 (Homo sapiens) (UniProt Q9UBN7).
T2 sequence (whole entry): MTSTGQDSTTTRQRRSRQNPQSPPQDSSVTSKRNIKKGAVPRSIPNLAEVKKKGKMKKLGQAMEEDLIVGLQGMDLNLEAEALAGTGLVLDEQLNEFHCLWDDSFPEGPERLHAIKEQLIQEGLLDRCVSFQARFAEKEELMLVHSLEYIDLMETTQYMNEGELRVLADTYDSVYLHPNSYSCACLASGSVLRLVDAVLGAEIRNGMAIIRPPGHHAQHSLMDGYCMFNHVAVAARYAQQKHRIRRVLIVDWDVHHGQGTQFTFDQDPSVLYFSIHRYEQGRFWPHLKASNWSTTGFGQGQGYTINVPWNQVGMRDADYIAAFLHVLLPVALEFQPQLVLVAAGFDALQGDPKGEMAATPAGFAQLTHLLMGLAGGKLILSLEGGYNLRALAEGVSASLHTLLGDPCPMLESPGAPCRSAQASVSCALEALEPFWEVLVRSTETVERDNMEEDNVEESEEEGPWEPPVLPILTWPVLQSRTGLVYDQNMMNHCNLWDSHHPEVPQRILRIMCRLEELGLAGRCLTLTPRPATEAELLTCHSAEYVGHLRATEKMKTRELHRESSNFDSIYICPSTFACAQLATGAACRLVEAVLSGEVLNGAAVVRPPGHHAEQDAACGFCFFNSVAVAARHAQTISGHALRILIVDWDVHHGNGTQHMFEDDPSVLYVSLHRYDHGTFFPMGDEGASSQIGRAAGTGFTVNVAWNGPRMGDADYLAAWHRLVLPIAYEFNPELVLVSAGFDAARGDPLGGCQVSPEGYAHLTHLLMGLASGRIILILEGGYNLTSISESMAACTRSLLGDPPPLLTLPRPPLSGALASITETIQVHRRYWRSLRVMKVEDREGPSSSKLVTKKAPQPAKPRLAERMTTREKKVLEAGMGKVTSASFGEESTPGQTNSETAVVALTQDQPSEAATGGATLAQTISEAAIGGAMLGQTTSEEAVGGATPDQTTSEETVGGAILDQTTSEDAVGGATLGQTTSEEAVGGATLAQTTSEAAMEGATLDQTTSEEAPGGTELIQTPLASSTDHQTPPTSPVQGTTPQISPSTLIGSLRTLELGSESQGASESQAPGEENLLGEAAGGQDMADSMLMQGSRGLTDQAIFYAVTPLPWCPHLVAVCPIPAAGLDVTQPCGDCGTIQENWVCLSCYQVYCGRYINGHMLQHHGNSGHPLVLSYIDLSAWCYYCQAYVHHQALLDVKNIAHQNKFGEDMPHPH
The experiment in a line: Inhibition of HDAC6 in human SH-SY5Y cells transfected with pCAX FLAG APP and pRK5-EGFP-Tau P301L plasmids assessed as suppression of phosphorylated tau P301L mutant-induced apoptosis by measuring accumulation at sub-G1 phase at 0.01 uM after 24 hrs by propidium iodide staining-based flow cytometry (reference value: 22.01%). Format: cell-based. Set-up: scale not given: the % may be the effect or the level left. A general note: A flow cytometer gives signals particle by particle.

The nature of data set [4]: Toxicity in Balb/c mouse assessed as survival rate at 100 mg/kg, ip qd administered for 6 days followed by 1 week recovery (reference value: 100%). It counts as organism-based. The settings on record: in vivo.
Data set [5] concerns the target T2, Protein deacetylase HDAC6 (Homo sapiens). The experiment in a line: Inhibition of HDAC6 in human SH-SY5Y cells transfected with pCAX FLAG APP and pRK5-EGFP-Tau P301L plasmids assessed as increase in HSP70 protein expression at 1 uM after 24 hrs by Western blot analysis. It counts as cell-based. In outline: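 SH-SY5Y and Neuro-2a cells cotransfected 24 h with APP695/Tau P301L plasmids, treated 24 h at 1 µM (ACY-1215 reference). 30 µg lysate immunoprecipitated overnight at 4 °C with anti-HDAC6 or anti-acetyl-lysine antibodies plus protein A/G beads, run on 8% SDS-PAGE, probed for Hsp90; Hsp70 by immunoblot. Three independent experiments.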

Activity calls are given as the source filed them. No cut-off for these calls is given here.

Turning to `COc1ccc(C(=O)c2ccc3c(ccn3Cc3ccc(C(=O)NO)cc3)c2)cc1`, the survival in data set [1] and in data set [4] was 100% each time. Moreover, the inhibition entry in data set [2] and in data set [5] was “Active” each time. In addition, in data set [3], the Activity was 15.6%.
